ChEMBL document CHEMBL1208782, “Synthesis and pharmacological validation of a novel series of non-steroidal FXR agonists” (Bioorg Med Chem Lett, 2010)

Key:
[1] = biological target: T1, Oxysterols receptor LXR-alpha (Homo sapiens, UniProt Q13133); assay: Agonist activity at LXRalpha-LBD expressed in HEK293 cells assessed as Gal4-DBD interaction by cellular mammalian one hybrid assay; format: functional, cell-based
T1 sequence (Q13133 whole entry): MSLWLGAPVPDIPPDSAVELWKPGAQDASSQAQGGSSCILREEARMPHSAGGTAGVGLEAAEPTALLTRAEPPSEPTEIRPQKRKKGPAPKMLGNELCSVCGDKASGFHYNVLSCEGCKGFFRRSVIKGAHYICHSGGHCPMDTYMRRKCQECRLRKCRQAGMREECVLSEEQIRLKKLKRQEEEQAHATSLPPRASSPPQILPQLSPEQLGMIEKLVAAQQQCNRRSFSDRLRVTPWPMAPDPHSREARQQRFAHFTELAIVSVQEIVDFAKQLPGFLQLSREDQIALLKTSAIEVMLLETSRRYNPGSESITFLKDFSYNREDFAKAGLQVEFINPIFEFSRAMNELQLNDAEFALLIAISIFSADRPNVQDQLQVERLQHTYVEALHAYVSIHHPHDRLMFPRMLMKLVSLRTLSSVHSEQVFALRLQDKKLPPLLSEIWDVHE

[2] = biological target: T2, Estrogen receptor (Homo sapiens) (UniProt P03372); assay: Agonist activity at ERalpha-LBD expressed in HEK293 cells assessed as Gal4-DBD interaction by cellular mammalian one hybrid assay relative to 17-beta-estradiol; format: functional, cell-based
T2 sequence (whole entry): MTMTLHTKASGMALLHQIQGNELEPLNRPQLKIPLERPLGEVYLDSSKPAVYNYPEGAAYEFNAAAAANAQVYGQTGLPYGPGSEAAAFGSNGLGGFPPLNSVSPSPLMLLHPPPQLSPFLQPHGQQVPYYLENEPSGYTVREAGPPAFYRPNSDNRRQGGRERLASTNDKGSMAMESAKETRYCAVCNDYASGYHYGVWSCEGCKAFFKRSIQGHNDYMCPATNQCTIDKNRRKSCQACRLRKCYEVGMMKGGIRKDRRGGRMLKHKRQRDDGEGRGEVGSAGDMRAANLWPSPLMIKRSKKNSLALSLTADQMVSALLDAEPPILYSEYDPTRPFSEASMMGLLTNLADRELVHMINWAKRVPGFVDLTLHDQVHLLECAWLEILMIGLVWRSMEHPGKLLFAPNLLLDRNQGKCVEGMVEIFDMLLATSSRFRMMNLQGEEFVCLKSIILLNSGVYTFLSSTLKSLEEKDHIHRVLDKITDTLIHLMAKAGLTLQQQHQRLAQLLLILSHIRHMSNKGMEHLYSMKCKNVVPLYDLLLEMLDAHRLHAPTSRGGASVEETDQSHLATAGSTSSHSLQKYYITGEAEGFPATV

[3] = biological target: T3, Peroxisome proliferator-activated receptor gamma (Homo sapiens) (UniProt P37231); assay: Agonist activity at PPARgamma-LBD expressed in HEK293 cells assessed as Gal4-DBD interaction by cellular mammalian one hybrid assay relative to rosiglitazone; format: functional, cell-based
T3 sequence (whole entry): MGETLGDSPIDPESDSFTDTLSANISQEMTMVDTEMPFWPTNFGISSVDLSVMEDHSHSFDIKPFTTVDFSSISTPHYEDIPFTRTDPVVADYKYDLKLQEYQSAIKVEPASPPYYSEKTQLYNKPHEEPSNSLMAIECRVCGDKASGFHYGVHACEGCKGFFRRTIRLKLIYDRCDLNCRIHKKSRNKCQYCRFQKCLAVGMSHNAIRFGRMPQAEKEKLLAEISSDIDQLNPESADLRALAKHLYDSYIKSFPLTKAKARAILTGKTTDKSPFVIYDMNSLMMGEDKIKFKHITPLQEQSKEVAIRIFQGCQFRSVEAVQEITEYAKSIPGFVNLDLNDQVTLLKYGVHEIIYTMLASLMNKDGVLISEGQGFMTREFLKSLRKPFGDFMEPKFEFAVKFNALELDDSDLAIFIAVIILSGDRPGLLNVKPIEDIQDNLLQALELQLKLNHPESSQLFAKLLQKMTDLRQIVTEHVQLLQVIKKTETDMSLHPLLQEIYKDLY

[4] = biological target: T4, Retinoic acid receptor beta (Homo sapiens) (UniProt P10826); assay: Agonist activity at RARbeta-LBD expressed in HEK293 cells assessed as Gal4-DBD interaction by cellular mammalian one hybrid assay relative to retinoic acid; format: functional, cell-based
T4 sequence (whole entry): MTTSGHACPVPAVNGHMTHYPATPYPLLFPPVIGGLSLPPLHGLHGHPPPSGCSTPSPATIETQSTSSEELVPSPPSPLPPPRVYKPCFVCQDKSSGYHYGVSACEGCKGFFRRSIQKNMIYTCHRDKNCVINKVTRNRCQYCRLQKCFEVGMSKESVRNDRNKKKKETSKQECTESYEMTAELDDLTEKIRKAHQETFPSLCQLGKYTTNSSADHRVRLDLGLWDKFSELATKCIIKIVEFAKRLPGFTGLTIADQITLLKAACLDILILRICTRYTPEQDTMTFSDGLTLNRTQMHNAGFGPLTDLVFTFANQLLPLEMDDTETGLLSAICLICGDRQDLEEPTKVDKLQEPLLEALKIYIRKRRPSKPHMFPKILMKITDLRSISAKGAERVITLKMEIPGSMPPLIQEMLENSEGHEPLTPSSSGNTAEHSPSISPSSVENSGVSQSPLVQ

Mus musculus [5] = assay: Volume of distribution in db/db mouse at 5 mg/kg, po; format: ADME, organism-based; set-up: dose 5 mg/kg, route oral; details: in vivo
Summary of the method: (§1)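 Derived from the single-dose mouse plasma time courses of parent compound, 5-240 min. Dosing was 5 mg/kg po or 1 mg/kg iv. Volume of distribution is in mL/kg, clearance in mL/h/kg, and oral bioavailability in %.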

[6] = Clearance in db/db mouse at 5 mg/kg, po; format: ADME, organism-based; set-up: dose 5 mg/kg, route oral; details: in vivo
Summary of the method: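 Mice received a single dose of 5 mg/kg po or 1 mg/kg iv. Plasma was sampled at 5, 10, 30, 90 and 240 min and the parent compound alone was measured (ng/mL). Clearance (mL/h/kg), Vd (mL/kg) and oral bioavailability were derived from these plasma profiles.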

Mus musculus [7] = assay: Volume of distribution in db/db mouse at 1 mg/kg, iv; format: ADME, organism-based; set-up: dose 1 mg/kg, route intravenous; details: in vivo; summary of the method: as §1
Liver = assay: Drug level in db/db mouse liver measured metabolites as carboxylic acid at 5 mg/kg, po after 240 mins; format: ADME, organism-based; set-up: dose 5 mg/kg, route oral; details: in vivo, 4 h
Summary of the method: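 Mice got a single dose, 5 mg/kg po or 1 mg/kg iv. Liver and bile were sampled 240 min after dosing. Parent carboxylic acid, its acyl-glucuronide and its taurine amide were quantified separately, in ng/mL. Glucuronide identity was confirmed by glucuronidase digestion of bile or bile extracts, which regenerated the parent.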

[8] = Drug level in db/db mouse liver at 25 mg/kg bid after 4 hrs by LC/MS-MS analysis; format: ADME, organism-based; set-up: dose 25 mg/kg; details: read-out: Drug uptake
Summary of the method: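 db/db mice were dosed twice daily for 12 days. Plasma and liver concentrations were determined 4 h and 24 h after the last administration.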

Estrogen receptor beta = Estrogen receptor beta (Homo sapiens, UniProt Q92731); assay: Agonist activity at ERbeta-LBD expressed in HEK293 cells assessed as Gal4-DBD interaction by cellular mammalian one hybrid assay; format: functional, cell-based
Chain of Estrogen receptor beta (Q92731 whole entry, the tested form may be a part): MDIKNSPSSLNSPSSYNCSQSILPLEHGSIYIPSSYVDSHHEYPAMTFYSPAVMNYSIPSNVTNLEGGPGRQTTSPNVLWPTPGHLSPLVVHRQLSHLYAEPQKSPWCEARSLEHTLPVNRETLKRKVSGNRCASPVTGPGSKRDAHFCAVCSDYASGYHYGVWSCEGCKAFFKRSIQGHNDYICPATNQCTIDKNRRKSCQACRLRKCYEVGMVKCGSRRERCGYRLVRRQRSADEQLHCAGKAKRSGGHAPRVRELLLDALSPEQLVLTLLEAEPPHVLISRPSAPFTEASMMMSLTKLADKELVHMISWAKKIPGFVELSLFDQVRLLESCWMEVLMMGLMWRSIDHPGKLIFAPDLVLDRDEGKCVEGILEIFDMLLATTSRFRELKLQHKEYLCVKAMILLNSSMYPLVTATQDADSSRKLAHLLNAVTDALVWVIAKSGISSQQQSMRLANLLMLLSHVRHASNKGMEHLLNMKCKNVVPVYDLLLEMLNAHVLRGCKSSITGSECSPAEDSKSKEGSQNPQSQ

Row | EC50 [1] [µM] | Efficacy [2] [%] | Efficacy [3] [%] | Efficacy [4] [%] | Vd (Mus musculus [5]) [L/kg] | CL/F [6] [mL/min/kg] | Vd (Mus musculus [7]) [L/kg] | Drug uptake (Liver) [ng/mL] | concentration at 4 h [8] [µM] | EC50 (Estrogen receptor beta) [µM] | Structure (SMILES)
1 | > 10 | 24 | 10 | 0 | – | – | – | – | – | – | CN(Cc1cccc(C(=O)O)c1)c1ccc(OCc2c(-c3c(Cl)cccc3Cl)noc2C2CC2)nc1C(F)(F)F
2 | > 10 | 0 | 0 | 0 | 5.26 | 104 | 0.931 | 1512 | 10.4 | > 10 | CC(C)c1onc(-c2c(Cl)cccc2Cl)c1COc1ccc(N(C)Cc2ccc(C(=O)O)cc2)c(C(F)(F)F)n1
3 | > 10 | 0 | 0 | 0 | 5.2 | 67.9 | 1.24 | 257 | 14.8 | > 10 | CN(Cc1ccc(C(=O)O)cc1)c1ccc(OCc2c(-c3c(Cl)cccc3Cl)noc2C2CC2)nc1C(F)(F)F
